NR3A LBD binder: binders of NR3A ligand-binding domain, primary screen, biophysical, differential scanning fluorimetry, uHTS; NR3A LBD differential scanning fluorimetry, Tm shift; 0% = protein alone, 100% = glycine-bound protein; Tm shift relative to glycine control, % at 25 µM; actives 2.5% (n = 340,000);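 active = melting temperature shift of at least 10% of the positive control shift, at one fixed dose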
FAS-TE inh: FAS thioesterase domain inhibitors, primary screen, biochemical, fluorescence intensity, uHTS; Fatty acid synthase (Homo sapiens), P49327; actives 0.67% (n = 360,000); inhibition, % at 15 µM; AID 602261, 2012; recombinant FAS-TE, OMFH fluorogenic substrate, fluorescence endpoint;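 active = compounds whose normalised, plate-corrected inhibition of enzyme fluorescence in the single-dose primary screen is 50% or more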;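 note: 0% = DMSO with enzyme and 100% = substrate without enzyme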
Arr AP2 block: inhibitors of beta-arrestin/AP2 binding, primary screen, biochemical, GPCR trafficking, flow cytometry; beta-arrestin 1 C-terminal peptide binding to AP2 beta2-adaptin appendage (human); FITC-arrestin peptide / GST-AP2 beads; AP2 beta2 appendage carries R879A mutation; inhibition, % at 10 µM; actives 0.31% (n = 340,000); AID 504490, 2011;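 active = inhibition above a set limit, near 3 SD of compounds lacking own fluorescence, cut at about 54% in these data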;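 note: plate controls were DMSO wells for no effect and 5 µM unlabelled arrestin peptide for full effect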
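test system = AP2 appendage R879A on GSH beads | buffer or medium = PBS plus Tween 20 (0.05%) and BSA (0.1%) | incubation = 12 min plus 1 h, RT | detection = bead flow cytometry, FITC channel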
hiPSC survival: enhancers of single-cell hiPSC survival, primary screen, ATPlite luminescence; 100% = ROCK inhibitor wells, 0% = DMSO; survival enhancement, % at 20 µM; actives 0.044% (n = 360,000); in the data active = survival enhancement above about 18%;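 note: cells exposed to compounds for 16 hours before the ATP read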
H9c2 protect: cardioprotection against H2O2-induced cell death, primary screen, uHTS, H9c2 cells, ATPLite luminescence. H9c2 cardiomyocytes, H2O2 injury protection, 2 h. AID 588492, 2011. actives 0.63% (n = 360,000). protection from H2O2 cell death, % at 20 µM;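 active = compounds giving at least 50% protection of heart cells from peroxide-induced death in the single-dose screen, raw or plate-pattern-corrected value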;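 note: 0% = DMSO wells with peroxide and 100% = DMSO wells without peroxide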
SENP1 inh: human SENP1 catalytic domain inhibitors, primary screen, biochemical, FRET, uHTS. Sentrin-specific protease 1 (Homo sapiens), Q9P0U3. recombinant SENP1 catalytic domain, CyPet-SUMO1-YPet FRET cleavage. inhibition, % at 10 µM. actives 0.21% (n = 360,000);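 active = inhibition at least 30% at 10 µM, raw YFP signal under a set limit, fluorescence ratio 0.5 to 1.5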;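 note: 0% = enzyme with DMSO and 100% = no enzyme wells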
Target sequence (Q9P0U3 419-644 limits assumed): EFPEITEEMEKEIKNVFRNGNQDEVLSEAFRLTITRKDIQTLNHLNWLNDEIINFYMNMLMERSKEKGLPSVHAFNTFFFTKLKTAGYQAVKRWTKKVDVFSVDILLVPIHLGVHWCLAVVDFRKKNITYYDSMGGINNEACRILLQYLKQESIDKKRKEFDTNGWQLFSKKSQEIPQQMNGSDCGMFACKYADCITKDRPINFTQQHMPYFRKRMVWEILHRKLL
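Material: hSENP1 catalytic domain, recombinant; medium: Tris pH 8 with BME, BSA, NP40 and catalase; compound: single concentration of 10 µM compound, 0.5% DMSO final; technique: FRET read of cyan and yellow fluorescence; timing: 50 min enzyme reaction, room temperature, light-protected; reagent: SFCypet-SUMO1-SFYpet substrate at 25 nM; control set: no-enzyme low, enzyme-DMSO high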
Numbers without * were called inactive; . = no result given. An excerpt weighted towards active compounds, which were near 4% of everything screened.

SMILES	NR3A LBD binder	FAS-TE inh	Arr AP2 block	hiPSC survival	H9c2 protect	SENP1 inh
COc1cc(/C=N/NC(=O)c2cc(C3CC3)[nH]n2)ccc1O	-3	-5	-7	1	4	0
COc1cc(/C=N/N2C(=O)CSC2=S)ccc1O	-4	-5	-1	-1	8	2
Cc1ccc2c(CN3CCN(c4ccc(Cl)c(Cl)c4)CC3)cc(=O)oc2c1	.	28	.	3	-4	0
O=C(O)c1cocc1C(=O)O	.	-8	.	1	-4	3
O=c1cc(-c2ccc(O)c(O)c2)oc2ccc3ccccc3c12	25*	18	6	-1	-6	0
OCCN(Cc1cccnc1)Cc1ccccn1	-2	-2	6	1	12	-3
Cc1cc(C(=O)Nn2c(C3CCCCC3)nc3ccccc3c2=O)ccc1[N+](=O)[O-]	3	26	10	-4	-26	2
COc1ccccc1Nc1nc(-c2ccc([N+](=O)[O-])cc2)nc2ccccc12	39*	21	8	8	6	1
Cc1cc(C(=O)N/N=C/c2cccc([N+](=O)[O-])c2)c2ccccc2n1	-8	9	-8	-1	49	0
Cc1ccc(C(=Cc2ccc([N+](=O)[O-])cc2)C(=O)O)cc1	.	0	.	0	-2	4
CC(C)OCCCNC(=O)CCC(=O)NNc1nc2ccccc2c2nc(-c3ccccc3)nn12	-7	1	7	-1	84*	3
CS(=O)(=O)N(Cc1cc2ccccc2[nH]c1=O)C1CCCCC1	-1	-8	14	27*	8	-26
COc1ccccc1Cc1c(-c2ccco2)nc2cc(C)c(Br)c(C)n12	.	4	.	-1	.	-9
CCOC(=O)c1c(C)n(-c2ccc(C)cc2)c2c(C(C(C)=O)C(=O)O)c(Br)c(O)c(O)c12 (configuration not stated)	20*	1	-2	-1	-22	-4
CCCCN1C(=O)C(CC(=O)NC2CCCCC2)CC(C(=O)N(C(C)C)C(C)C)=C1C (configuration not stated)	.	-7	.	1	-1	-1
Cc1ccccc1N1CCN(C2CCCN(C(=O)c3ccc(Cl)s3)C2)CC1 (configuration not stated)	11*	11	6	0	-7	1
COc1ccccc1NC(=O)Nc1nnc([C@H]2C[C@H](O)[C@@H](CO)O2)s1	.	-3	.	-1	-1	-1
Cc1noc(C)c1Cn1c(C)c(C(=O)NCc2ccc3c(c2)OCCO3)sc1=O	.	-1	.	2	-3	-1
CCOc1cc(/C=N/NC(=O)c2nnn(-c3nonc3N)c2C)ccc1OCc1ccc(F)cc1	15*	-6	-24	0	-4	2
Cc1ccc(O)c(-c2cc(-c3ccccc3F)[nH]n2)c1	4	20	11	-2	-16	0
CCCN(CC(=O)Nc1cccc(Br)c1)CC(=O)Nc1ccc(F)c(F)c1F	22*	41	14	1	-10	1
O=C(CCCN1C(=O)/C(=C/c2cccs2)SC1=S)Nc1ccccc1O	10*	-2	9	0	-1	-1
COc1ccc(C)cc1NC(=O)CSc1nnnn1Cc1ccccc1	15*	-11	8	2	-1	1
O=C(CSc1nc2ccc(Cl)cc2[nH]1)c1ccc2c(c1)OCO2	-16	-1	-1	3	13	0
c1csc(-c2ccc3nncn3c2)c1	.	-11	.	1	-1	-59
SMILES	NR3A LBD binder	FAS-TE inh	Arr AP2 block	hiPSC survival	H9c2 protect	SENP1 inh
CCCOP(=O)(c1ccc(N(C)C)cc1)C(Nc1ccccc1)c1ccc(N(C)C)cc1 (configuration not stated)	-3	5	-16	-1	-5	0
CCOC(=O)c1cnc(SC)nc1Sc1ccccc1Cl	20*	20	-2	0	-7	1
CC(C)c1ccccc1NC(=O)COC(=O)c1c2c(nc3ccccc13)CCN(Cc1ccccc1)C2	-3	13	-4	-3	66*	-12
O=C(Nc1nnc(-c2ccco2)o1)c1ccc2ccccc2c1	-1	-5	5	0	64*	2
CC(=O)Nc1cccc(NC(=O)c2ccc3[nH]c(C)c(C)c3c2)c1	28*	-2	1	0	-4	1
Cn1nc(C(=O)NCc2ccccc2Cl)c2c1-c1ccccc1S(=O)(=O)C2	-1	16	9	0	7	-2
CCc1ccc(NC(=O)C2CC(=O)Nc3ncnn32)cc1 (configuration not stated)	21*	-7	13	-1	6	2
CCNc1nc(SCC(=O)Nc2ccc(Cl)c(Cl)c2)nc(N(C)C)n1	10*	12	30	1	-16	1
CCCNC(=O)c1cc2c(c(-c3cccc(-c4ccccc4F)c3)n1)[C@@H](CCO)N(C(=O)CC1CC1)C2	.	-2	.	0	.	3
CCC(C(=O)OCC(=O)Nc1ccc(SC(F)F)cc1)c1ccccc1 (configuration not stated)	12*	50	-12	-1	-7	2
COc1ccccc1Nc1cc2cc(Br)ccc2c(=O)[nH]1	-7	32	8	7	0	-76
CC1(C)Cc2c(c(N3CCOCC3)nc3sc(-c4ccc(C(=O)O)o4)c(N)c23)CO1	1	-4	-9	-1	25	-24
Cc1ccc(NC(=O)c2cc(=O)c3ccccc3o2)cc1S(=O)(=O)N1CCOCC1	0	6	34	-1	60*	1
COc1ccc(/C=N/NC(=O)c2nc(-c3ccccc3)cc(-c3ccccc3)n2)cc1O	-432	35	11	-1	51*	3
COn1c(-c2ccccc2)nc2c1CCc1c-2no[n+]1[O-]	13*	-4	-10	0	3	4
Cc1ccc(OCC(=O)Nc2ccc(S(=O)(=O)N3CCOCC3)cc2)c(C)c1	11*	12	15	0	-5	-2
COc1ccc(NS(=O)(=O)c2ccc3nc(COc4ccc5ccccc5c4)[nH]c3c2)cc1	25*	25	-6	0	-17	-18
CCOC(=O)c1[nH]c2ccc(OC)cc2c1NC(=S)N1CCN(c2ccccc2)CC1	-5	7	3	-1	2	1
CCOC(=O)c1ccc(NC(=S)N2CCCC(C(=O)N3CCCC3)C2)cc1 (configuration not stated)	11*	-7	-9	0	7	6

Screening data deposited in PubChem by several laboratories.
